# Compound activity from PubChem.
# Sampled rows, rich in hits. Any-hit rate of the full collection: about 2.6%.
# mABHD4 FP = ABHD4 inhibitors, primary screen, biochemical, fluorescence polarization, mouse; AID 720543, 2013; inhibition, % at 8.92 µM; hit rate 0.54% among 370,000; purified mABHD4, FP-Rh probe fluorescence polarization;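 active = inhibition exceeding the mean over every tested compound plus 3 SD, cut at about 30% in these data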;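 note: 0% = plate median of compound wells and 100% = S159A mutant with DMSO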
#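 Assay system: mouse ABHD4 enzyme, wild type / Also added: fluorescent activity-based probe FP-Rh / Doses: single nominal dose of 8.92 µM, 0.89% DMSO final / Timing: 45 min compound pre-incubation plus 60 min probe step, 25 °C / Signal: FP readout, ex 525 nm / em 598 nm / Control set: S159A mutant/DMSO as 100%, compound-well median as 0%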
# HTRA1 inh = HTRA1 serine protease inhibitors, primary screen, biochemical, fluorescence polarization, HTS | Q92743 | recombinant HTRA1, FP-rhodamine activity-based probe | inhibition, % at 5.96 µM | hit rate 0.5% among 340,000 | AID 504803, 2011; in the data active = inhibition above about 36%;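 note: 0% = enzyme with DMSO and 100% = wells lacking enzyme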
# TCR-CD3 inh = inhibitors of human TCR-CD3 interaction, primary screen, biochemical, fluorescence, TAMRA-labeled TCR probe; inhibition, % at 9.4 µM; hit rate 0.37% among 360,000; AID 651800, 2012; in the data active = inhibition above about 19%;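 note: recombinant mutant TCR 2C K166C tagged with TAMRA read by polarization; 0% = receptor in buffer alone and 100% = receptor with positive control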
# SIAE inh = human SIAE inhibitors, primary screen, biochemical, fluorescence polarization, FP-Rh probe, 1536-well HTS. Sialate O-acetylesterase (Homo sapiens), Q9HAT2. SIAE FP-Rh probe binding. inhibition, % at 9.66 µM. hit rate 0.69% among 370,000;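 active = inhibition above a cutoff: mean of compounds within the control limits plus 3 SD of those, cut at about 17% in these data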;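 note: 0% = plate median of compound wells and 100% = probe without SIAE protein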
# PRMT1 FP inh = PRMT1 methyltransferase inhibitors, primary screen, biochemical, fluorescence polarization. recombinant PRMT1, activity-based probe fluorescence polarization. inhibition, % at 2.79 µM. hit rate 1.3% among 370,000;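 active = inhibition above about 21% made by adding two undisclosed values, limit read from the data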
# Target sequence (Q99873 whole entry, looked up): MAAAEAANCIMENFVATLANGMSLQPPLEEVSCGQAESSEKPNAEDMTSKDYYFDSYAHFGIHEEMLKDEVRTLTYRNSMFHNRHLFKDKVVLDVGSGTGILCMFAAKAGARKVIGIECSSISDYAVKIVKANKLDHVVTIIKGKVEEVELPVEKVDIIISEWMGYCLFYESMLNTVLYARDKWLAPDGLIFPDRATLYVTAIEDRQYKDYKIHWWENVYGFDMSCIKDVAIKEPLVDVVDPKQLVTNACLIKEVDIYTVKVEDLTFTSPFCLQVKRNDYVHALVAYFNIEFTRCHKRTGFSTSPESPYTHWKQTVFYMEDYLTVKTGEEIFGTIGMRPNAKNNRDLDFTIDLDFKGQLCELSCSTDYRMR
# An asterisk follows results filed as active; / = no result shown.
SMILES,mABHD4 FP,HTRA1 inh,TCR-CD3 inh,SIAE inh,PRMT1 FP inh
Cc1ccc(CNC(=O)c2cn(C)c(=O)c3c2c2ccccc2n3C)o1,-3,8,-2,-4,22*
COC(=O)c1cccc(N2C(=O)C(Cl)=C(N3CCOCC3)C2=O)c1,2,2,1,6,13
COCCNC(=O)c1cccc(OC2CCN(Cc3ccc(C(C)C)cc3)CC2)c1,5,-4,1,-1,-2
O=C(CSC1=NCCS1)Nc1ccccc1F,-7,-2,-6,1,22*
CCc1cc(SC#N)ccc1N,7,-2,6,4,24*
N#CC1=C2SCN(Cc3ccco3)CN2C(=O)CC1c1cccc2ccccc12 (stereo not given),3,-17,0,7,30*
COC(=O)C1CN(Cc2ccccc2)CCS(=O)(=O)N1Cc1cn(Cc2ccc(C)cc2)nn1 (stereo not given),7,/,/,8,-6
COc1ccccc1N(CC(=O)N(CC(C)C)CC(C)C)S(=O)(=O)c1cccs1,6,-10,5,10,-3
O=[N+]([O-])c1ccc2c(c1)-c1ccccc1C2O (stereo not given),5,0,1,6,36*
Cc1cc(C)c(NC(=O)CSc2ccc(-c3cccnc3)nn2)c(C)c1,1,2,3,-6,23*
N#CC(C#SN)=C1CCCCC1,15,-1,5,2,24*
CCOC(=O)CSc1nnc(-c2ccc(S(=O)(=O)N3CCOCC3)cc2)n1-c1ccccc1,4,-2,4,2,1
COc1ccccc1OCCCCN1CCN(c2ccccc2OC)CC1,12,4,0,2,-2
COc1ccc(-n2c(SCC(=O)Nc3ccccc3-c3ccccc3)nnc2-c2ccccc2)cc1,-13,/,/,-11,3
Cc1c(C#N)c(N)nc2c3c(sc12)NC(=O)CC3c1ccc(Cl)cc1 (stereo not given),8,-16,2,13,0
CCC/C=C1/CCCOC(C(=O)NCc2ccc(C)o2)(C(F)(F)F)C1 (stereo not given),-8,-3,3,-4,45*
CCOC(=O)c1ccc(NC(=O)NC2CC3CCC(C2)N3Cc2nnnn2Cc2ccco2)cc1 (stereo not given),-3,-15,0,-9,23*
O=S1(=O)c2ccc(Br)cc2OC[C@@H](c2ccccc2)N1Cc1cn(Cc2ccccc2)nn1,4,/,/,-1,2
CC(=O)c1cc(-c2cccc(C(C)C)c2)c(=O)n2c1CCC2,-1,/,/,5,-3
O=C(CSc1nnc(-c2ccccc2)n1Cc1ccco1)Nc1ccc(Oc2ccccc2)cc1,-4,/,/,-3,8
Cc1cccc(C2C3=C(Nc4[nH]n(-c5ccccc5)c(=O)c42)c2ccccc2C3=O)c1 (stereo not given),43*,32,4,20*,21*
Cc1cccc(N2C(=O)c3cccc4c(N)ccc(c34)C2=O)c1,29,19,16,11,162*
O=S(=O)(Nc1ccc(O)c2ccccc12)c1cccs1,46*,24,4,5,16
CCN1CCN(C(=O)c2cc3sccc3n2CC(=O)c2ccccc2)CC1,6,4,8,67*,1
COc1ccc(CNC(=O)[C@@H](Cc2ccccc2)NC(=O)[C@H]2O[C@@H](n3ccc(=O)[nH]c3=O)[C@H](O)[C@@H]2O)cc1,1,/,10,-2,-1
SMILES,mABHD4 FP,HTRA1 inh,TCR-CD3 inh,SIAE inh,PRMT1 FP inh
Cc1cc(NC(=S)Nc2ccc(C)c(Cl)c2)n[nH]1,-18,-6,-3,-4,24*
O=C(OC12CCCN(C1)/C(=C/c1ccccc1)C2)c1ccc(F)cc1 (stereo not given),-5,/,/,0,0
Cc1ccc(C2CC(=O)N3CN(c4ccc(Br)cc4)CSC3=C2C#N)o1 (stereo not given),9,11,-1,5,82*
Cc1oc(-c2cccs2)nc1CS(=O)CC(=O)NCCc1ccccc1 (stereo not given),7,-5,-6,-5,22*
Cc1ccccc1NCc1nc2ccccc2n1C,0,1,2,12,1
COCCNC(=O)c1c[nH]c2cc(OC)c(OC)cc2c1=O,1,5,3,-3,25*
COc1ccccc1/C=N/NC(=O)c1c(-c2ccccc2)noc1C,-6,-3,-1,-1,-6
Cc1cc(N2CCN(C(=O)OC(C)(C)C)C[C@H]2C)ccc1N1C[C@@H](C)O[C@@H](C)C1,7,/,0,8,5
O=[N+]([O-])c1ccc(SCCc2ccccn2)cc1,3,0,5,3,14
Cc1cc(O)c2c(c1)C(=O)c1cccc(O)c1C2=O,13,/,-1,2,10
CCN(CC)c1ccc2cc(NC(=O)CCC(=O)O)c(=O)oc2c1,58*,19,16,9,34*
Nc1ccc2cccc(O)c2c1,48*,28,-7,5,2
CC(C)(C)NC(=O)[C@H](c1cccnc1)N(C(=O)c1ccco1)c1ccc(C(C)(C)C)cc1,-6,/,/,0,3
Cc1ccc2cc(CN(CCCN3CCOCC3)C(c3nnnn3Cc3ccco3)C(C)C)c(=O)[nH]c2c1C (stereo not given),8,-4,5,4,9
O=c1c2ccccc2[nH]c(=S)n1CCCN1CCOCC1,-10,-5,-4,-1,1
CCN(CC)c1ccc(/C=N/NC(=O)c2cccc(S(=O)(=O)Nc3ccccc3OC)c2)cc1,-8,6,-3,11,3
O=c1cc(-c2ccc(O)c(O)c2)oc2cc(O[C@@H]3O[C@H](CO)[C@@H](O)[C@H](O)[C@H]3O)cc(O)c12,/,60*,/,/,/
COC(=O)[C@]12C[C@H](CC(=O)N3CCCCC3)C(=O)N(Cc3ccccc3)C1=C[C@H](COCc1ccccc1)O[C@@H]2C,-5,/,/,-3,-5
CCCCCC[C@@H](CCCc1ccccc1OC)CN(CCCC)S(C)(=O)=O,-1,/,/,2,4
CC(=Nc1ccc(C)cc1)c1sc2ccccc2c1O,13,-19,-4,4,25*
O=C1c2ccccc2C(=O)N1/N=C/c1ccc(O)c(O)c1O,/,44*,/,/,/
O=C(Nc1cc(Cl)ccc1F)C1CCCN1S(=O)(=O)c1cccc2cccnc12 (stereo not given),-1,/,/,8,-3
Cc1nc2c(=O)[nH]c(=S)n(C)c2nc1C,8,3,-4,-3,23*
O=C(Nc1ccc([N+](=O)[O-])cc1)Nc1ccc(OC(F)F)c(Cl)c1,-29,-112,40*,-284,3
N#CC1(C#N)CC(C=O)=C(N)C1(C#N)CC(=O)c1ccc(F)cc1 (stereo not given),15,-6,-16,-4,24*
